# CSN deneddyl inh: inhibitors of human CSN-mediated cullin deneddylation; inhibition, % at 12.5 µM; Q92905; 360,000 tested, 0.38% active; Purified CSN, SCF-Nedd8-OG deneddylation, fluorescence polarization; AID 651999;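 active = pattern-corrected inhibition above about 35%, with an unprinted fluorescence ratio check between 0.5 and 1.5, limit read from the data, passing the limit was not always enough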;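 also: 0% = enzyme with substrate and 100% = substrate without enzyme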
#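 Test system: Human Csn5 produced in HEK293T cells | Compound: 12.5 µM single point | Times: 90 min, room temperature | Signal: Fluorescence polarization readout | Read-out basis: % inhibition of substrate cleavage by Csn5 | Controls: no-enzyme wells high, enzyme-with-substrate wells low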
# UHRF1 binding: UHRF1 methyl-DNA binding inhibition; 370,000 tested, 0.75% active; Q96T88; UHRF1 binding to methylated oligo, TR-FRET; AID 687016; inhibition, % at 4.4 µM; in the data active = inhibition above about 21%;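 also: UHRF1 SRA domain binding a hemimethylated CpG hairpin DNA probe; 0% = median of test compound wells and 100% = reference inhibitor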
# MBD2 DNA inh: MBD2-methylated oligo binding inhibition; TR-FRET, MBD2 binding to methylated oligonucleotide; inhibition, % at 4.4 µM; 370,000 tested, 0.31% active; AID 686964; in the data active = inhibition above about 13%
# ATG4B inhibitor: inhibitors of human ATG4B cysteine protease; Q9Y4P1; ATG4B cleavage of LC3-PLA2, NBD-HPC fluorescence, 1 h; inhibition, % at 8.33 µM; 340,000 tested, 0.51% active; AID 504462; in the data active = inhibition above about 40%
# Target sequence (Q9Y4P1 whole entry, looked up): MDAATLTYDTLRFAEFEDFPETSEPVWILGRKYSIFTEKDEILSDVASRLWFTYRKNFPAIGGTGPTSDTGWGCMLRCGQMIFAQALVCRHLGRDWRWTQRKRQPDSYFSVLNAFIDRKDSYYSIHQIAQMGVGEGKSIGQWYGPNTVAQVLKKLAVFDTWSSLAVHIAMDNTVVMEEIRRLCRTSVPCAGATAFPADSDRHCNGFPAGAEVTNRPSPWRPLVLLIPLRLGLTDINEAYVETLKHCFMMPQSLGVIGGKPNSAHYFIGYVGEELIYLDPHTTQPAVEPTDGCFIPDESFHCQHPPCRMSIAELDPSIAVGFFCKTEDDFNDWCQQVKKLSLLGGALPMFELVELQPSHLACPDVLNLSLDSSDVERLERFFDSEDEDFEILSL
# rCAG binder: binds r(CAG) RNA repeats | r(CAG) RNA repeat, TO-PRO-1 dye displacement fluorescence | inhibition, % at 3 µM | 370,000 tested, 1.3% active;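 active = inhibition above the plate cutoff, the mean of all test compounds on that plate plus 3 SD, cut at about 35% in these data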;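 also: 0% = DMSO alone and 100% = 100 µM mitoxantrone as full dye displacement; higher means more dye released from RNA so lower well fluorescence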
# LEDGF integ inh: blocks HIV-1 LEDGF/p75-dependent DNA integration; TR-FRET IN-LEDGF/p75 DNA integration, Eu/Cy5; inhibition, % at 3.7 µM; 370,000 tested, 0.64% active;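 active = inhibition above the screen-wide mean plus 3 SD, cut at about 13% in these data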;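 also: signal is the Cy5 over europium emission ratio at 671 and 618 nm; 0% = plate median of compound wells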
# rCAG binder conf: r(CAG) RNA repeat binding, confirmation | shares compounds with rCAG binder | TO-PRO-1 dye displacement fluorescence | inhibition, % at 3 µM | 4,300 tested, 70% active | AID 652065;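 active = inhibition above a per-plate cutoff, the mean inhibition of sample wells plus 3 SD, cut at about 35% in these data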;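 also: loss of TO-PRO-1 fluorescence as compound displaces dye from 1x1 AA loop RNA; 0% = DMSO only wells and 100% = 100 µM mitoxantrone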
# dCAG dye counter: disrupts DNA CAG TO-PRO-1 complex, flagging rCAG hits. shares compounds with rCAG binder. d(CAG) DNA oligo TO-PRO-1 dye displacement, fluorescence. inhibition, % at 3 µM. 4,300 tested, 94% active. AID 652068;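 active = inhibition above its plate's cutoff, the mean test-well inhibition plus 3 SD, cut at about 4.8% in these data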;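 also: 0% = DNA dye mix with DMSO and 100% = 100 µM mitoxantrone; hits displace the dye from DNA and so lower well fluorescence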
# DNA CAG DR: disrupts DNA CAG TO-PRO-1 complex in dose response; IC50, µM; AID 686960; 250 tested, 20% active; DNA CAG/GTC duplex TO-PRO-1 dye displacement fluorescence; shares compounds with rCAG binder; in the data active = IC50 below about 10 µM
# * = called active by the depositor; i = inactive; . = no result shown. In the library only some 3.1% were active in any assay of this set; here they are far more common.
SMILES,CSN deneddyl inh,UHRF1 binding,MBD2 DNA inh,ATG4B inhibitor,rCAG binder,LEDGF integ inh,rCAG binder conf,dCAG dye counter,others
Cc1ccccc1NC(=O)CCS(=O)(=O)c1ccc(Br)cc1,-1,3,4,4,-3,-2,.,.,
COc1cc(/C=C2\SC(=O)NC2=O)ccc1Oc1ccc([N+](=O)[O-])cc1[N+](=O)[O-],9,-2,0,7,52*,-2,72*,33*,DNA CAG DR=i
COC(=O)C1CSC(C)(C)C(=O)N1 (stereo unspecified),2,1,-1,6,-7,0,.,.,
COc1ccc2c(c1)Cc1cc(NC(=O)c3ccccc3-c3ccccc3C(=O)O)ccc1-2,1,3,-8,.,63*,2,66*,28*,
O=C(O)c1cc(S(=O)(=O)N(Cc2ccccc2)c2ccc(Cl)cc2)ccc1Cl,-1,0,-1,15,54*,2,43*,9.8*,
O=C(OCC#CCSc1nnc(-c2cccc3ncccc23)o1)c1ccc(F)cc1,.,0,-4,.,.,-1,.,.,
CCOc1ccc(S(=O)(=O)Nc2nc3ccccc3nc2N2CCN(C)CC2)cc1,-1,1,7,-2,15,3,.,.,
C/C(=N/NC(=O)c1sc(NS(=O)(=O)c2ccccc2)nc1C)c1ccccc1,0,-1,-5,-8,58*,1,35,7.1*,
COc1cccc(N2CCN(CC(=O)N(C)Cc3ccccc3Cl)CC2)c1,.,1,2,.,-1,-2,.,.,
CCOC(=O)C1=C[C@@H](CC)N(S(=O)(=O)c2ccc(C)cc2)[C@H]1c1cccc(Cl)c1,4,-2,3,.,1,2,.,.,
CCN(CC)C(=O)CSc1nc2c(sc(=S)n2-c2ccc(C)cc2C)c(=O)[nH]1,3,1,1,-10,39*,-1,46*,15*,
Cc1ccc([C@@H]2CC=C(C(=O)O)[C@H](c3ccccc3F)N2S(=O)(=O)c2ccc(C)cc2)cc1,-1,0,0,-5,61*,-2,55*,21*,
O=[N+]([O-])c1cc(Cl)cc(/C=N/n2cnnc2)c1O,1,-8,-10,8,5,1,.,.,
CC(C)C[C@H]1COc2cccc(F)c2S(=O)(=O)N1Cc1cn(Cc2ccc(F)cc2)nn1,.,-2,-3,.,-2,7,.,.,
C/C(=N\NC(=O)c1cccc(S(=O)(=O)Nc2ccccc2Cl)c1)c1ccc(-n2ccnc2)cc1,1,0,1,-5,40*,0,45*,14*,
O=C(NN=Cc1c(F)cccc1F)c1ccccc1NS(=O)(=O)c1cccs1,0,-4,3,-20,38*,1,21,4.6*,
CC(C)(C)c1ccc(-c2nnc3n2N=C(c2ccc(Cl)cc2)CS3)cc1,.,0,4,.,3,0,.,.,
O=C(OCc1cn(Cc2ccc(C(F)(F)F)cc2)nn1)N1CCOCC1,.,5,0,.,3,-5,.,.,
COC(=O)C[C@H]1CC[C@H]2[C@H](COc3ccc(NC(=O)Nc4ccccc4F)cc3C(=O)N2C)O1,.,1,-1,.,2,1,.,.,
O=C(O)c1cccc(NN=C2c3ccccc3-c3ccccc32)c1,3,6,-2,13,87*,-3,81*,47*,
O=C(NCC1CCN(C(=O)C(=O)c2cc3ccccc3o2)CC1)c1ccc2c(c1)OCCCO2,.,3,0,.,2,-2,.,.,
O=C1C(Cl)=C(N2CCC(C(=O)O)CC2)C(=O)c2ccccc21,7,.,.,-6,.,.,.,.,
Cc1cccc(NC(=O)CN2C(=O)N/C(=C\c3ccc(-c4cccc(C(=O)O)c4)o3)C2=O)c1,4,6,2,-4,69*,5,73*,37*,
N/C(=N\N=C\c1cccs1)SC1CC(=O)N(c2ccc(Br)cc2)C1=O (stereo unspecified),-11,1,-6,13,38*,5,70*,25*,DNA CAG DR=>30
COC(=O)[C@]12C[C@H](CC(=O)NCC34CC5CC(CC(C5)C3)C4)C(=O)N(Cc3cccc4ccccc34)C1=C[C@H](COCc1ccccc1)O[C@@H]2C,.,0,2,.,10,1,.,.,
SMILES,CSN deneddyl inh,UHRF1 binding,MBD2 DNA inh,ATG4B inhibitor,rCAG binder,LEDGF integ inh,rCAG binder conf,dCAG dye counter,others
Cc1ccc(-c2nc(N3CCN(C)CC3)c3ccccc3n2)cc1,3,0,5,0,8,1,.,.,
Cc1ccc(Cn2nc(C)c(NC(=O)CCCn3nc(C)c([N+](=O)[O-])c3C)c2C)cc1,-4,-3,-6,7,-4,2,.,.,
Cc1ccc(S(=O)(=O)N2CC(C(=O)O)=CC[C@H]2c2ccc(Cl)cc2)cc1,-7,3,6,11,37*,3,16,4,
CC(C)CSc1ncccc1-c1nc2ccccc2[nH]1,.,0,3,.,1,-2,.,.,
CCCCCN1CCCCC(NC(=O)c2ccc(C)cc2)C1=O (stereo unspecified),.,1,0,.,-3,-1,.,.,
COC(=O)[C@]12C[C@H](CC(=O)NCCc3ccccc3OC)C(=O)N(Cc3ccco3)C1=C[C@H](C(C)(C)C)O[C@@H]2C,.,1,0,.,0,-1,.,.,
Cc1noc(NS(=O)(=O)c2ccc(NC(=O)Nc3ccc(Cl)c(Cl)c3)cc2)c1C,3,0,-3,15,91*,1,83*,53*,
Cc1ccc(NC(=O)CN2C(=O)N/C(=C/c3ccccc3OCc3cccc(C(=O)O)c3)C2=O)cc1,72*,0,-5,-1,76*,10,63*,27*,
O=C(O)COc1ccc(/C=C2/SC(=S)N(Cc3ccccc3)C2=O)cc1,19,2,8,24,76*,9,85*,52*,
COc1ccc(S(=O)(=O)Nc2c(C(=O)O)[nH]c3ccc(OC)cc23)c(OC)c1,2,-4,-5,-15,36*,0,24,10*,
C/C(C=NNC(=O)CSc1nc2ccccc2n1C)=C\c1ccccc1,.,-1,-1,.,3,0,.,.,
O=C(NN1C(=O)/C(=C/c2cccc(O)c2)SC1=S)c1ccccc1O,-5,-7,-1,2,75*,2,51*,16*,
CC1CCCN(C(=O)c2cccc(S(=O)(=O)Nc3cc(C(F)(F)F)ccc3Cl)c2)C1 (stereo unspecified),-15,-1,2,-3,62*,-1,60*,27*,
